# In ChEMBL document CHEMBL4002591 (J Med Chem, 2017):
# Key:
# [1] = target: T1, Protein mono-ADP-ribosyltransferase PARP10 (Homo sapiens, UniProt Q53GL7); test: Inhibition of PARP10 (unknown origin)
# T1 sequence (Q53GL7 whole entry): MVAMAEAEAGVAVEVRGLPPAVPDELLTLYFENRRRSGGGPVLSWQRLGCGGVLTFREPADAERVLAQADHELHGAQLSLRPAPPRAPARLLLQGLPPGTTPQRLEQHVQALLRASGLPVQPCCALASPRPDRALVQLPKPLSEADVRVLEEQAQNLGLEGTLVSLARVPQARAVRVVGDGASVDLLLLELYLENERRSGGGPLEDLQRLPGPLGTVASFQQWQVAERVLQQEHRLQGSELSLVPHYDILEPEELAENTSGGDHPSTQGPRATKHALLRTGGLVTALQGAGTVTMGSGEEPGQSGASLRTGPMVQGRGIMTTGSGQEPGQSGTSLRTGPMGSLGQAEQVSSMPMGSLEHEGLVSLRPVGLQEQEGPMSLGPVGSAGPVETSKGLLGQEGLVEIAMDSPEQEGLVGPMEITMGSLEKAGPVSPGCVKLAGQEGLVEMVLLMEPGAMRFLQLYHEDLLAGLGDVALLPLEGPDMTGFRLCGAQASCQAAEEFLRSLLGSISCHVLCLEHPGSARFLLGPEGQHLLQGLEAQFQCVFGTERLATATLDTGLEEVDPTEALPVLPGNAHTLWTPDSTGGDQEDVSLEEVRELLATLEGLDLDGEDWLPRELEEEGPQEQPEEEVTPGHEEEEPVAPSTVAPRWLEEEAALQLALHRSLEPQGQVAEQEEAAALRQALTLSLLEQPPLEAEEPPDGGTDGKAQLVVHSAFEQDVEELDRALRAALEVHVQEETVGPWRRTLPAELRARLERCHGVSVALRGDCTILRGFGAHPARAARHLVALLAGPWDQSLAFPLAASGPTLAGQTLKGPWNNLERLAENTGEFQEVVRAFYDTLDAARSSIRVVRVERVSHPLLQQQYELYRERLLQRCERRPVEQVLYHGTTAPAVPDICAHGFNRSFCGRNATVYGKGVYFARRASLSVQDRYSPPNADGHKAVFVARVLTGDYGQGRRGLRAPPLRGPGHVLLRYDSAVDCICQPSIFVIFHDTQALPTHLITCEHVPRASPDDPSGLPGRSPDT
# HEK293 = test: Cytotoxicity against HEK293 cells by light microscopic analysis; format: cell-based; conditions: human
# Procedure, shortened: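 Viability of TCF/LEF reporter HEK293 cells was checked by light microscopy during the Wnt-signaling reporter assay.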
# [2] = target: Poly [ADP-ribose] polymerase 2 (Homo sapiens, UniProt Q9UGN5); test: Inhibition of recombinant human N-terminal GST-tagged PARP2 (2 to 583 residues) expressed in baculovirus infected Sf9 cells measured after 1 hr by chemiluminescence assay
# [3] = target: T2, Protein mono-ADP-ribosyltransferase PARP16 (Homo sapiens, UniProt Q8N5Y8); test: Inhibition of PARP16 (unknown origin)
# T2 sequence (Q8N5Y8 whole entry): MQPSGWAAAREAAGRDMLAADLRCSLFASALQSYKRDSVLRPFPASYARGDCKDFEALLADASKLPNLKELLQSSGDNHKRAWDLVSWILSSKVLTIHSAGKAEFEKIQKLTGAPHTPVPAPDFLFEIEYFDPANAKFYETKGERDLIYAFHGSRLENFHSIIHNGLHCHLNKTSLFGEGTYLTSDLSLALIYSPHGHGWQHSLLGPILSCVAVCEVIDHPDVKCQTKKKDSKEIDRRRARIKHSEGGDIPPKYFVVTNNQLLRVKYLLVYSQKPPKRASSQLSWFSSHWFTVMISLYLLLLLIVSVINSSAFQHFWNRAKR
# [4] = target: T3, Protein mono-ADP-ribosyltransferase PARP15 (Homo sapiens, UniProt Q460N3); test: Inhibition of PARP15 (unknown origin)
# T3 sequence (Q460N3 whole entry): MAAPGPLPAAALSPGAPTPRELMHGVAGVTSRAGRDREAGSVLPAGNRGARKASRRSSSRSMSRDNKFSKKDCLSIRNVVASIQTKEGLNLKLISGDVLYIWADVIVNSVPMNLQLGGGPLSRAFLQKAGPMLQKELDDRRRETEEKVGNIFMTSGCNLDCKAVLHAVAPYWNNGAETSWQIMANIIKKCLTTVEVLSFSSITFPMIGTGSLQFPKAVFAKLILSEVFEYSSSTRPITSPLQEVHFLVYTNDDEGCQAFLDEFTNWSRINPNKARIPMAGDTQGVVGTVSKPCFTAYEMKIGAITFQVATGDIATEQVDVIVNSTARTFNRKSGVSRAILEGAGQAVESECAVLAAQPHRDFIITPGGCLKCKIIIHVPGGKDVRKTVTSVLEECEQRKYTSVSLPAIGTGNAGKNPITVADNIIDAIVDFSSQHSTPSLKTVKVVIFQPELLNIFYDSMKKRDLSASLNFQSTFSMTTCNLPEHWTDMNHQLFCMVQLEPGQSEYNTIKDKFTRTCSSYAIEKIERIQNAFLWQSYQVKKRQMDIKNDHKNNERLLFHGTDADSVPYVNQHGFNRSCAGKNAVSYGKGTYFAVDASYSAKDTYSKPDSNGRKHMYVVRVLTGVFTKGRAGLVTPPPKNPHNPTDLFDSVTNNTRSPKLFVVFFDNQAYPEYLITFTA
# Sequence of Poly [ADP-ribose] polymerase 2 (Q9UGN5 whole entry, the tested form may be a part): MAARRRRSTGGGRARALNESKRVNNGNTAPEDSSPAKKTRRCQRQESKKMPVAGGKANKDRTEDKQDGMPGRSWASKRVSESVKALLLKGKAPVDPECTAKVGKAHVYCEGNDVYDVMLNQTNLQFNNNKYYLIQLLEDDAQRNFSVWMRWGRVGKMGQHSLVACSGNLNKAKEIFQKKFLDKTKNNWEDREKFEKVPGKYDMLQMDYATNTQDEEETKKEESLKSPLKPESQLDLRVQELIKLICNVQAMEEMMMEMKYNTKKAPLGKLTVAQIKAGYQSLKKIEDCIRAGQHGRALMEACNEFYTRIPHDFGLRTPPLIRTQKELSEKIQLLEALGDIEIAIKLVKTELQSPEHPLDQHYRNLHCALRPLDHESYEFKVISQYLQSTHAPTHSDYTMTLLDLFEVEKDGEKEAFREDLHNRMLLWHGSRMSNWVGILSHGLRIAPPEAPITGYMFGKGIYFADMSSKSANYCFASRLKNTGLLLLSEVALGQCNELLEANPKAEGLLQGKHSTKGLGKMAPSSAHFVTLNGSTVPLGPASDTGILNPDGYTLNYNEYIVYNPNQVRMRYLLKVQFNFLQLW
SMILES,IC50 [1] [µM],Activity (HEK293),IC50 [2] [µM],IC50 [3] [µM],IC50 [4] [µM]
Cc1cccc2c(=O)[nH]c(CCC(=O)Nc3ccc(C(=O)Nc4cccc5cccnc45)cc3)nc12,> 100,Non-Toxic,11.6,> 100,> 100
O=C(CCc1nc2ccccc2c(=O)[nH]1)Nc1ccc(C(=O)Nc2cccc3cccnc23)cc1,> 100,Non-Toxic,6.9,> 100,> 100
